The target of assay [1] is T1, Solute carrier family 26 member 6 (Mus musculus) (UniProt Q8CIW6).
T1 sequence (whole entry): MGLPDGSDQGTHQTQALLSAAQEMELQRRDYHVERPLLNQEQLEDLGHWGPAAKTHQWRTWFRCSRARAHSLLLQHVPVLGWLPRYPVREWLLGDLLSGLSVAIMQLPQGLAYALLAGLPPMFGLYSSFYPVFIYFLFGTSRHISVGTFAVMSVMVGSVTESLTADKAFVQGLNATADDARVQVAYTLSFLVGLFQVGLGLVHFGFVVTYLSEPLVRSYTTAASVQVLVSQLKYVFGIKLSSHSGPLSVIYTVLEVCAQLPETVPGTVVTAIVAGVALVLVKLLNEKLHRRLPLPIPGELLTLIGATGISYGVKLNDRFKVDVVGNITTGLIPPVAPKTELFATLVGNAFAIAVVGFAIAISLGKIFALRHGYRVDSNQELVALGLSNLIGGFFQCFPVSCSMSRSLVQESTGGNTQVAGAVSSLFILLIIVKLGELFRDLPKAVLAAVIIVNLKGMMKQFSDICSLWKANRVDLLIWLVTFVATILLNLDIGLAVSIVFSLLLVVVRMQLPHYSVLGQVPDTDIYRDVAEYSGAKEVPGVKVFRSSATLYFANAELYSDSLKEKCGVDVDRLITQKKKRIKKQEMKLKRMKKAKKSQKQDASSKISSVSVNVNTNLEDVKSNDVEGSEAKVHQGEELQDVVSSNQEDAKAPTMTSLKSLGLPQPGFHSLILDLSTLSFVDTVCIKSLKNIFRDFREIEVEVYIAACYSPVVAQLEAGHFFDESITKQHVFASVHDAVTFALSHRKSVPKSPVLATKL
Nature of the assay: Inhibition of mouse slc26a6 expressed in FRT cells co-expressing EYFP-H148Q/I152L/F46L assessed as reduction in protein-mediated chloride/iodide exchange at 10 uM preincubated for 10 mins followed by NaI-substituted PBS addition and measured by YFP-based fluorescence assay. Type of assay: cell-based. An outline of the steps: (§1)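 FRT cells expressing the given slc26 transporter plus EYFP-H148Q/I152L/F46L were preincubated 10 min with 0 or 10 µM compound in PBS. Iodide-substituted PBS was then added (140 mM NaCl replaced by NaI). The rate of YFP fluorescence quenching gave chloride/iodide exchange.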

In assay [2] the target is T2, Solute carrier family 26 member 9 (Homo sapiens) (UniProt Q7LBE3).
T2 sequence (whole entry): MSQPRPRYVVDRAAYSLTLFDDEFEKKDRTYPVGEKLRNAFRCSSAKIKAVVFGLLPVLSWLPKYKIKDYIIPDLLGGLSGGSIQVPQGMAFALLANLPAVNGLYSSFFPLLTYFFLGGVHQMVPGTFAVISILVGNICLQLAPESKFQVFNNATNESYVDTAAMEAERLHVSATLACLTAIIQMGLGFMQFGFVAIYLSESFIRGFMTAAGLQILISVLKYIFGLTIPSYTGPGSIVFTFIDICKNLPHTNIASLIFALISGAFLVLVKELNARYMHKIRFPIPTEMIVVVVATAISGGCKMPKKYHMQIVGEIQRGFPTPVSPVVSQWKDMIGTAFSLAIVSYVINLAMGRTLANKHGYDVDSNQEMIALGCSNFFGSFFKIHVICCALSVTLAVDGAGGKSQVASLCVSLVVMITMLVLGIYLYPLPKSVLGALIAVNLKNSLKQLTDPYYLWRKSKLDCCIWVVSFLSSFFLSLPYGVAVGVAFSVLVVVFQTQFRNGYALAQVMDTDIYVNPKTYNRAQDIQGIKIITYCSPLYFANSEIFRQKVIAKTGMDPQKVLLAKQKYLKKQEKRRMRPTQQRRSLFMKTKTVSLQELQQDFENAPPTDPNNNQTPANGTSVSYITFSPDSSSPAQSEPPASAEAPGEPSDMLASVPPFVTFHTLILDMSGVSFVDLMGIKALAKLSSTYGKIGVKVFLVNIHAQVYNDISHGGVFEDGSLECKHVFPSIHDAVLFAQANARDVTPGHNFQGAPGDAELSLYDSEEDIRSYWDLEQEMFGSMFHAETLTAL
As to the kind of experiment: Inhibition of human slc26a9 expressed in FRT cells co-expressing EYFP-H148Q/I152L/F46L assessed as reduction in protein-mediated chloride/iodide exchange at 10 uM preincubated for 10 mins followed by NaI-substituted PBS addition and measured by YFP-based fluorescence assay. Type of assay: cell-based. In a few lines:
as §1

A further assay has as its target T3, Chloride anion exchanger (Mus musculus, UniProt Q9WVC8).
T3 sequence (Q9WVC8 whole entry): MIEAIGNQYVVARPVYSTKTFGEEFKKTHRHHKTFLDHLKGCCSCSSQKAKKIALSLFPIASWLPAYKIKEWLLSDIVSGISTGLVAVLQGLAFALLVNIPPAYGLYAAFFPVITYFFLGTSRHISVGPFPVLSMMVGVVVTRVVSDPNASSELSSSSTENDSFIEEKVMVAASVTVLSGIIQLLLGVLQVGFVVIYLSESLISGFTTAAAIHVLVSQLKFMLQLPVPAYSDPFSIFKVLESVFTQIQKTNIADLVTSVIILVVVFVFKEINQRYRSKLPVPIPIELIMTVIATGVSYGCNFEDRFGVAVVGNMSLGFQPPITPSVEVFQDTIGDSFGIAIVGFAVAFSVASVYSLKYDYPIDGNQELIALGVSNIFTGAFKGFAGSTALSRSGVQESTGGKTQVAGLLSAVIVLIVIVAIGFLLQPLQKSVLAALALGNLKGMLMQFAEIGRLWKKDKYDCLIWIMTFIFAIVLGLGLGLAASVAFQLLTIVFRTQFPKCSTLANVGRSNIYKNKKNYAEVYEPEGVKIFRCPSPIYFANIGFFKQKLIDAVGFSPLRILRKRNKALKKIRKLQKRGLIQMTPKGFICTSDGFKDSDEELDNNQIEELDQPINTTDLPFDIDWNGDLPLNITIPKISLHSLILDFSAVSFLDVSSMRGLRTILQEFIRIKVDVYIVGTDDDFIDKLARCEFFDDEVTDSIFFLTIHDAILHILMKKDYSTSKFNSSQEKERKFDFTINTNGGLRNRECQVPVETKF

Activity calls are given as the source filed them. No cut-off for these calls is given here.

By IC50 is commonly meant the concentration needed to halve the response being measured.

As to `Cc1c(CC(=O)O)c(=O)oc2c(C)c(OCc3cccc(I)c3)ccc12`, the inhibition entry in assay [1] and in assay [2] was “inactive” throughout. On Chloride anion exchanger, the IC50 came out at 35 nM.
Consider `Cc1c(CC(=O)O)c(=O)oc2c(C)c(OCc3cccc(C(F)(F)F)c3)ccc12`, for which the inhibition entry in assay [1] and in assay [2] was “inactive” each time. The compound also registered an IC50 at Chloride anion exchanger of 23 nM.

The values above are taken from ChEMBL document CHEMBL4373708 (J Med Chem, 2019).
